According to paper PMC2667967 (Cancer cell, 2008):
Non-standard residues stand in square brackets, D forms with d. No end group written: not given here. *: point of attachment. FITC = O=C1OC2(c3ccc(O)cc3Oc3cc(O)ccc32)c2ccc(NC(=S)*)cc21

Columns and labels:
GST-Bcl-2 [1] = target: T1, GST-Bcl-2 (Homo sapiens, UniProt P10415); test: FP competition assay, GST-Bcl-2; type: binding; details: 200 nM GST-Bcl-2, 20 nM FITC-NuBCP-r8, PBS pH 7.6, 25°C, triplicate
CEM leukemia cells = test: Killing of CEM leukemia cells stably expressing Bcl-2; type: cell-based; details: Figure S4
Bcl-2^−/−MEFs = test: Apoptosis of Bcl-2 knockout MEFs; type: cell-based, mouse; details: STS 0.1 µM or Bad BH3 peptide 10 µM, 36 h, DAPI
Outline: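 Wild-type and Bcl-2−/− MEFs, with Bcl-2 status confirmed by immunoblotting, were exposed to staurosporine (0.1 µM) or Bad BH3 peptide (10 µM) for 36 h. Peptide treatments used medium with 10% FBS unless otherwise specified. Apoptosis was scored from nuclear morphology after DAPI staining.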

[2] = system: Jurkat cells stably expressing Bcl-2; test: Apoptosis of Jurkat cells stably expressing Bcl-2; type: cell-based; details: Figure S3
Outline: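 Jurkat cells stably carrying an empty neo vector or a Bcl-2 expression vector, with Bcl-2 levels checked by immunoblot. Cells were exposed to the test peptide (10 µM) in medium with 5% FBS for 36 h. Apoptosis was scored by DAPI nuclear morphology.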

GST-Bcl-2 [3] = target: T1, GST-Bcl-2; test: circular dichroism
GST-Bcl-2/1-90 [4] = target: GST-Bcl-2/1-90 (UniProt P10415); test: fluorescence polarisation
Sequence of GST-Bcl-2/1-90 (UniProt P10415) (P10415 1-90): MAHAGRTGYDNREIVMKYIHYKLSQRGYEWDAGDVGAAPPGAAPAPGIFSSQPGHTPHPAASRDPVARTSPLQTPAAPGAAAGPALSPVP

GST-Bcl-2 [5] = target: T1, GST-Bcl-2; test: FP binding to GST-Bcl-2; details: 200 nM protein, 20 nM FITC peptide-r8, PBS pH 7.6, 25°C, triplicate
Outline: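 GST-Bcl-2 (200 nM) was incubated briefly with FITC-labelled, r8-fused test peptide (20 nM) in PBS, pH 7.6, at 25°C, in triplicate. GST-Bcl-XL and GST served as comparison proteins. Polarization was read at excitation 485 nm and emission 530 nm once the signal stabilized within 20 min. Kd was calculated from single-site binding curves and reported as mean ± SD.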

GST-Bcl-XL [6] = target: GST-Bcl-XL (Homo sapiens, UniProt Q07817); test: FP binding to GST-Bcl-XL; details: 200 nM protein, 20 nM FITC peptide-r8, PBS pH 7.6, 25°C
Sequence of GST-Bcl-XL (Homo sapiens, UniProt Q07817) (Q07817 whole entry): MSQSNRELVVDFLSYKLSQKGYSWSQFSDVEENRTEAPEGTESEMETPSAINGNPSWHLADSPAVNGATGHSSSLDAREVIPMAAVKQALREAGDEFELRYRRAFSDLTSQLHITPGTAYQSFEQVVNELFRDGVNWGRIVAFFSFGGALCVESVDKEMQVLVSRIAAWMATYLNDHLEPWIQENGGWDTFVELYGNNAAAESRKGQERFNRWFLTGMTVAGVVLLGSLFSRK
Outline: (§1)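 Fluorescence polarization: 200 nM protein (GST or GST-Bcl-XL) was incubated with FITC-labelled r8 test peptide (20 nM) in PBS, pH 7.6, at 25°C, in triplicate. FP was read once the signal stabilized within 20 min (excitation 485 nm, emission 530 nm). Results are mean ± SD.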

GST = test: FP binding to GST; details: 200 nM protein, 20 nM FITC peptide-r8, PBS pH 7.6, 25°C
Outline: as §1

Bax = Bax activation in Bcl-2 knockout MEFs; type: cell-based, mouse; details: NuBCP-9 10 µM 16 hr; or GFP-Nur77/478-504 cotransfected with Bcl-2
Outline: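 Bcl-2−/− MEFs were run with wild-type MEFs and exposed to the test peptide (10 µM) for 16 hr. Alternatively, Bcl-2−/− MEFs were cotransfected with Bcl-2 (1 µg) plus GFP or GFP-Nur77/478-504 (1 µg). Active Bax was immunostained with 6A7 antibody and read by flow cytometry. Comparisons were treated vs untreated, or GFP-only vs Bcl-2-coexpressing cells from the same transfection.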

[7] = system: mitochondria (RFP-Mito), H460 cells; test: Mitochondrial targeting in H460 cells; type: cell-based; details: FITC-D-NuBCP-9-r8 6 µM, 2 hr, or GFP fusions transfected 12 hr
Outline: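 H460 cells on glass coverslips were transfected with RFP-Mito (50 ng) plus GFP fused to Nur77 residues 489–497 or 478–504 (50 ng) for 12 hr. In a second arm, cells were transfected with RFP-Mito for 12 hr and then treated with 6 µM FITC-labelled, r8-fused test peptide for 2 hr. Subcellular fluorophore localization was analysed by confocal microscopy.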

Bfl-1 = test: Co-IP with Bfl-1; type: binding; details: HEK293T
Outline: (§2)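 HEK293T cells were transfected with GFP-Nur77/478-504 (2 µg), with or without a Myc-tagged Bcl-2 family member plasmid (0.8 µg). Lysates were immunoprecipitated and complexes detected by western blot. Input was 5% of lysate, and one of three experiments is shown.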

Bcl-B = test: Co-IP with Bcl-B; type: binding; details: HEK293T
Outline: as §2

[8] = system: various cancer cell lines; test: Apoptosis induction, various cancer cell lines; type: cell-based
[9] = system: normal primary mammary epithelial cells; test: Apoptosis of normal primary mammary epithelial cells; type: cell-based; details: 24 h, Annexin V; r8 conjugate
Outline: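 Normal primary mammary epithelial cells were run alongside ZR-75-1 breast cancer cells. They were exposed to the r8-conjugated test peptide for 24 h in medium with 10% FBS. Apoptosis was read by Annexin V binding on flow cytometry.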

GST-Bcl-2/1-90 [10] = target: GST-Bcl-2/1-90 (UniProt P10415 1-90); test: fluorescence polarisation
Sequence of GST-Bcl-2/1-90 (UniProt P10415 1-90) (P10415 1-90): as the sequence (P10415 1-90) above

GST-Bcl-2 [11] = target: GST-Bcl-2 (UniProt P10415 1-239); test: circular dichroism
Sequence of GST-Bcl-2 (UniProt P10415 1-239) (P10415 whole entry): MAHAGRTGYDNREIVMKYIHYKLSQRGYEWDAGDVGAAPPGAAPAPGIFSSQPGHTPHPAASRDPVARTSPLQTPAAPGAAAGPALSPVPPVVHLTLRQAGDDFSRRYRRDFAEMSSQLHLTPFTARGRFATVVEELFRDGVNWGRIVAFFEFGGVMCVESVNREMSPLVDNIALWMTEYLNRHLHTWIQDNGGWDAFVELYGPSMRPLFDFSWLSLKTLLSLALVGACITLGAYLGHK

GST-Bcl-XL [12] = target: GST-Bcl-XL (UniProt Q07817-1 1-233); test: fluorescence polarisation
Sequence of GST-Bcl-XL (UniProt Q07817-1 1-233) (Q07817 whole entry): as the sequence (Q07817 whole entry) above

T1 sequence (P10415 whole entry): as the sequence (P10415 whole entry) above
Sequence of D-NuBCP-9 (unlabeled, in vitro assays) (P22736 whole entry, looked up): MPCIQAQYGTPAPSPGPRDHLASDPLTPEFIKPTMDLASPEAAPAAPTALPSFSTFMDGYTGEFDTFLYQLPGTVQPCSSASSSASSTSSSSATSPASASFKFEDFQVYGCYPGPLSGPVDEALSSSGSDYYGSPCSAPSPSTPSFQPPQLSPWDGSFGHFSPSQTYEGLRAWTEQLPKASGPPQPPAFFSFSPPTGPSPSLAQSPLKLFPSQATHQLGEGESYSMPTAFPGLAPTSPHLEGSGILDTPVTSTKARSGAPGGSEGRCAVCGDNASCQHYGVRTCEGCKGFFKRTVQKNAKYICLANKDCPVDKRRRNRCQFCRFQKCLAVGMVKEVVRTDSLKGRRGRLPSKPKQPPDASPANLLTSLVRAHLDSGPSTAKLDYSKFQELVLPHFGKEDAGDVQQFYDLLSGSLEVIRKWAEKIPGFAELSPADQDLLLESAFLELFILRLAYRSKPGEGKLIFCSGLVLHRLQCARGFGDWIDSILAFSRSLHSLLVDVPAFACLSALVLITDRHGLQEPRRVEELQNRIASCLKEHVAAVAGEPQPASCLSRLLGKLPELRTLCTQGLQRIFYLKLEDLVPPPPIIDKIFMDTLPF
Sequence of FITC-D-NuBCP-9-r8 (P22736 whole entry, looked up): as above

CN(C)CC[C@H](CSc1ccccc1)Nc1ccc(S(=O)(=O)NC(=O)c2ccc(N3CCN(Cc4ccccc4-c4ccc(Cl)cc4)CC3)cc2)cc1[N+](=O)[O-] [ABT-737]
competition with FITC-NuBCP-9 binding to GST-Bcl-2 (GST-Bcl-2 [1]): failure of either a BH3 peptide (Bak BH3) or a potent small molecule inhibitor (ABT-737) that targets the Bcl-2 BH3- binding site to reduce FITC-NuBCP-9 binding to GST-Bcl-2

CN[C@@H]1C[C@H]2O[C@@](C)([C@@H]1OC)n1c3ccccc3c3c4c(c5c6ccccc6n2c5c31)C(=O)NC4 [STS, staurosporine]
effect of stable Bcl-2 expression on killing (CEM leukemia cells): prevented the killing | effect of Bcl-2 knockout on death effect (Bcl-2^−/−MEFs): enhanced in Bcl-2^−/−MEFs | effect of Bcl-2 overexpression on apoptosis [2]: attenuated by Bcl-2 overexpression in Jurkat cells

D-NuBCP-9 (unlabeled, in vitro assays) (from UniProt P22736 489-497) (peptide)
Kd (GST-Bcl-2 [3]): 2 µM | stoichiometry N (GST-Bcl-2 [3]): 1

FITC-D-NuBCP-9-r8 (from UniProt P22736 489-497) (peptide)
Kd (GST-Bcl-2/1-90 [4]): 2.5 µM

FITC-NuBCP-9/AA: FITC-labeled NuBCP-9/AA ({FITC}-ASRSLHSLA; also: r8 (D-Arg octamer) attached, end not given here)
FP change with GST-Bcl-2 (GST-Bcl-2 [5]): little affected

FITC-NuBCP-9: FITC-labeled NuBCP-9 (r8) ({FITC}-FSRSLHSLL; also: r8 (D-Arg octamer) attached, end not given here)
FP change with GST-Bcl-XL (GST-Bcl-XL [6]): neither GST-Bcl-XL nor GST, induced a concentration-dependent FP | FP change with GST (GST): neither GST-Bcl-XL nor GST, induced a concentration-dependent FP | FP change with GST-Bcl-2 (GST-Bcl-2 [5]): induced a concentration-dependent FP of FITC-NuBCP-9 and FITC-D-NuBCP-9

GFP-Nur77/478-504: residues 478–504 of Nur77 fused with green fluorescence protein (GFGDWIDSILAFSRSLHSLLVDVPAFA; also: fused with GFP, end not given here)
Bax activation, Bcl-2^−/−MEFs (Bax): Expression of Bcl-2 in Bcl-2^−/−MEFs restores Bax activation by NuBCP | co-localization with RFP-Mito [7]: co-localized extensively with RFP-Mito | binding to Bfl-1 (Bfl-1): bound to anti-apoptotic Bcl-2 family members, Bcl-B and Bfl-1 | binding to Bcl-B (Bcl-B): bound to anti-apoptotic Bcl-2 family members, Bcl-B and Bfl-1

NuBCP-20: 20 amino acid peptide (aa 480 to 499) of Nur77 (GDWIDSILAFSRSLHSLLVD; UniProt P22736 480-499, looked up, fragment)
apoptotic effect ([8]; r8 conjugate): potent apoptotic effect in various cancer cell lines | apoptotic potency relative to Bid BH3 peptide ([8]; various cancer cell lines): more potent than a BH3 peptide derived from the pro-apoptotic Bcl-2 family member Bid | apoptosis induction [9]: Neither NuBCP-20 nor NuBCP-9 induced the apoptosis of normal primary mammary epithelial cells

{FITC}-FSRSLHSLL[dR][dR][dR][dR][dR][dR][dR][dR] (peptide, UniProt P22736 489-497, looked up) [FITC-NuBCP-9-r8]
Kd (GST-Bcl-2/1-90 [10]): 1.7 µM

FSRSLHSLL (peptide, UniProt P22736 489-497, looked up) [NuBCP-9 (unlabeled, in vitro assays)]
stoichiometry N (GST-Bcl-2 [11]): 1

VHLTLRQAGDDFSRR (also: F5M-labelled Cys, position not given here) [F5M-Bcl-2 BH3 peptide]
Kd (GST-Bcl-XL [12]): 0.145 µM
